ChEMBL document CHEMBL1156750 (Bioorg Med Chem Lett, 2009)
Activity calls are given as the source filed them. The calls are words filed in the database; no cut-off is given here.

Legend:
[1] = molecular target: D(2) dopamine receptor (Homo sapiens) (UniProt P14416); assay: Inhibition of human dopamine D2S receptor at 10 uM
[2] = species on record: Rattus norvegicus; assay: Inhibition of rat sodium channel site2 at 10 uM
[3] = molecular target: Estrogen receptor (Homo sapiens) (UniProt P03372); assay: Inhibition of human ERalpha at 10 uM
Chain of Estrogen receptor (Homo sapiens) (P03372 whole entry): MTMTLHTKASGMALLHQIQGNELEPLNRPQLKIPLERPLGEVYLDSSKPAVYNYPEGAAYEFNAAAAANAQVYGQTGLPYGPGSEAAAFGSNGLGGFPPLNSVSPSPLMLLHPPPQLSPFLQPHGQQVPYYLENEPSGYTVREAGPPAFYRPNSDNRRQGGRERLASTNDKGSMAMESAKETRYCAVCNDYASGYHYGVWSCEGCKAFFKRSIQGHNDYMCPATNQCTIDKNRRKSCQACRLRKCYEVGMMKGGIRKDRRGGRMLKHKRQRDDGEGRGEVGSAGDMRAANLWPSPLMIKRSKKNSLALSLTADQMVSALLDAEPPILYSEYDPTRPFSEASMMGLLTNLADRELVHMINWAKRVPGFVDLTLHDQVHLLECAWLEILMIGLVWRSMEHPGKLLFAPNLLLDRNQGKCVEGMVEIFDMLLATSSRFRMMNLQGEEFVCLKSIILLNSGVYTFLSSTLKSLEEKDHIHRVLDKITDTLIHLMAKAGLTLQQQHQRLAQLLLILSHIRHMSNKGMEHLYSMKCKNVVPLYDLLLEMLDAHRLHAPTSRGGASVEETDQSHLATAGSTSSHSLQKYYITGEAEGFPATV

[4] = species on record: Homo sapiens; assay: Inhibition of human sst receptor at 10 uM
[5] = molecular target: Progesterone receptor (Homo sapiens) (UniProt P06401); assay: Inhibition of human PR at 10 uM
[6] = molecular target: Histamine H2 receptor (Cavia porcellus) (UniProt P47747); assay: Inhibition of guinea pig H2 receptor at 10 uM
[7] = molecular target: Glucocorticoid receptor (Homo sapiens) (UniProt P04150); assay: Inhibition of human GR at 10 uM
Chain of Glucocorticoid receptor (Homo sapiens) (P04150 whole entry): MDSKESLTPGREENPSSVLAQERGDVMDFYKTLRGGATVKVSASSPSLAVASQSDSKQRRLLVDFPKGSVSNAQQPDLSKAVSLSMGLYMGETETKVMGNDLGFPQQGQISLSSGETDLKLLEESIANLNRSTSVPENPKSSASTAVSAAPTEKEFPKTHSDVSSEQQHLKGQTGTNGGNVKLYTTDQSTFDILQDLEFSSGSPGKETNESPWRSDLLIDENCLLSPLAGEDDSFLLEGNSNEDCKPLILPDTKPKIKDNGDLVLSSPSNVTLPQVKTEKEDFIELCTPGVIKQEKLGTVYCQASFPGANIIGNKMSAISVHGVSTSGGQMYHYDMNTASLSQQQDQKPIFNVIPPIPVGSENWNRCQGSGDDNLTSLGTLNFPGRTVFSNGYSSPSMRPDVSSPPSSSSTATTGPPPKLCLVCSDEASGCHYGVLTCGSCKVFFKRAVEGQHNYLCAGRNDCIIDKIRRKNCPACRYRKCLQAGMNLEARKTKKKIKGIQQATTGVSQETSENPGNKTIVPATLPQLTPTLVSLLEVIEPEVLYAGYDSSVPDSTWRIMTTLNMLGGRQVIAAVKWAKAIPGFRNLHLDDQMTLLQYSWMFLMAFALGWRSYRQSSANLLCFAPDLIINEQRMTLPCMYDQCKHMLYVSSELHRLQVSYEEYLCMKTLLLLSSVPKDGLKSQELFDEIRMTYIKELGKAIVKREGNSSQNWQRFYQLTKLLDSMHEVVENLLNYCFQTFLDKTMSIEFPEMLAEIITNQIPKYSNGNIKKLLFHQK

[8] = molecular target: Histamine H1 receptor (Cavia porcellus) (UniProt P31389); assay: Inhibition of guinea pig H1 receptor
Chain of Histamine H1 receptor (Cavia porcellus) (P31389 whole entry): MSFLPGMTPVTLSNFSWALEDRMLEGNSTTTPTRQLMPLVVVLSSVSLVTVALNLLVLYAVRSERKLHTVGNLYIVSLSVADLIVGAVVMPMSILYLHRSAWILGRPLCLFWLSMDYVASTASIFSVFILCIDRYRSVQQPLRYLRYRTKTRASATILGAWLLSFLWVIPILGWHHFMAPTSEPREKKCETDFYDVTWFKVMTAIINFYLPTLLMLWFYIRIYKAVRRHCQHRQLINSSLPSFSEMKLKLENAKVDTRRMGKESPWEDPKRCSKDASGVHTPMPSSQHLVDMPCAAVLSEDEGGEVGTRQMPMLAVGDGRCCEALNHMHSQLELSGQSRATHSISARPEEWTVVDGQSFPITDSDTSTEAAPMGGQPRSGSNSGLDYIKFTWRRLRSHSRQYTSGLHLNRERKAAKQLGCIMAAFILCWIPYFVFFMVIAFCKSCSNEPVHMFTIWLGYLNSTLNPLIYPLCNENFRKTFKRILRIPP

[9] = tested on: Plasma; assay: Anticoagulant activity in Sprague-Dawley rat plasma assessed as concentration required to double the prothrombin based clotting at 30 mg/kg, id; assay type: functional; details: route intraduodenal
[10] = molecular target: Sodium-dependent noradrenaline transporter (Homo sapiens) (UniProt P23975); assay: Inhibition of human NE transporter at 10 uM
Chain of Sodium-dependent noradrenaline transporter (Homo sapiens) (P23975 whole entry): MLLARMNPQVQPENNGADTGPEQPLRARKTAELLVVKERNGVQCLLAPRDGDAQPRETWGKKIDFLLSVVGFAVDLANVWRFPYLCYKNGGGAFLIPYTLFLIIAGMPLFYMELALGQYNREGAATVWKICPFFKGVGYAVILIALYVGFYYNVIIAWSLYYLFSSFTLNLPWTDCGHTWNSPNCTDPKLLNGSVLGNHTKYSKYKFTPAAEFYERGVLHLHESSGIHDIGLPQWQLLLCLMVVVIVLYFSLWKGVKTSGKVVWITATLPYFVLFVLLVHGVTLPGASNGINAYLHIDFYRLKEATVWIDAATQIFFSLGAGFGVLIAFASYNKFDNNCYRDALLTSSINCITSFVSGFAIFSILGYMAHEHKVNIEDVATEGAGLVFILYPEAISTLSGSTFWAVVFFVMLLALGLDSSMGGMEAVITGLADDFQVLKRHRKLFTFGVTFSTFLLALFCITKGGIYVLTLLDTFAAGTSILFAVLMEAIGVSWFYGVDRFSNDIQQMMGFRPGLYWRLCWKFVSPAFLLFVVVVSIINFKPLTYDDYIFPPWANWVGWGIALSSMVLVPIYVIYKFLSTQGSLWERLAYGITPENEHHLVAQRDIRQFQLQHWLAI

[11] = tested on: Rattus norvegicus; assay: Anticoagulant activity against Sprague-Dawley rat carotid artery thrombosis induced by FeCl2 in aspirin-treated rats assessed as decreasing thrombosis weight at 30 mg/kg, po; design: scale not given: the % may be the effect or the level left
[12] = molecular target: Adrenergic receptor alpha-2 (Rattus norvegicus) (UniProt P22086+P19328+P22909); assay: Inhibition of rat alpha-2 adrenergic receptor at 10 uM
[13] = molecular target: Adenosine receptor A1 (Homo sapiens) (UniProt P30542); assay: Inhibition of human A1 receptor at 10 uM
Chain of Adenosine receptor A1 (Homo sapiens) (P30542 whole entry): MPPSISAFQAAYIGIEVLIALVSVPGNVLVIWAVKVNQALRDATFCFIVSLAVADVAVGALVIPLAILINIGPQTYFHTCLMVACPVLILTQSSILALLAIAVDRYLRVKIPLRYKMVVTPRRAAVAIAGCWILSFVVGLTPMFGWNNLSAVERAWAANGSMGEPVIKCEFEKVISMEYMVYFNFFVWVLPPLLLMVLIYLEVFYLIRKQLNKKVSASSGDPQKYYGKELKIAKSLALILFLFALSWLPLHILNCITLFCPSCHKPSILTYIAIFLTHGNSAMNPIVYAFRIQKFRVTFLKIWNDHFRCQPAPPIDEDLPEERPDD

[14] = species on record: Rattus norvegicus; assay: Inhibition of rat Kainate receptor at 10 uM
[15] = molecular target: Glutamate NMDA receptor (Rattus norvegicus) (UniProt P35439+Q00959+Q00960+Q00961+Q62645+Q8VHN2+Q9R1M7); assay: Inhibition of rat NMDA receptor at 10 uM; assay type: protein-complex assay
[16] = species on record: Rattus norvegicus; assay: Inhibition of rat chloride channel at 10 uM
[17] = species on record: Rattus norvegicus; assay: Inhibition of rat AMPA receptor at 10 uM
[18] = tested on: Rattus norvegicus; assay: Anticoagulant activity against […] Sprague-Dawley rat carotid artery thrombosis assessed as decreasing thrombosis weight at 10 mg/kg, po; assay type: functional; design: scale not given: the % may be the effect or the level left
Procedure, shortened: (§1)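 Rat carotid artery thrombosis: vehicle (PEG-400) or compound given by 1 mL/kg gavage at 0 min (5, 10, 15, 30 mg/kg; n = 5, 6, 6, 4; vehicle n = 8), with aspirin 10 mg/kg iv 15 min before FeCl2. Rats anesthetized at 30 min. 50% FeCl2 applied topically at 60 min for 10 min. Thrombus weight taken 1 h later. ANOVA with Dunnett's test.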

[19] = molecular target: Sodium-dependent dopamine transporter (Rattus norvegicus) (UniProt P23977); assay: Inhibition of rat DA transporter at 10 uM
Chain of Sodium-dependent dopamine transporter (Rattus norvegicus) (P23977 whole entry): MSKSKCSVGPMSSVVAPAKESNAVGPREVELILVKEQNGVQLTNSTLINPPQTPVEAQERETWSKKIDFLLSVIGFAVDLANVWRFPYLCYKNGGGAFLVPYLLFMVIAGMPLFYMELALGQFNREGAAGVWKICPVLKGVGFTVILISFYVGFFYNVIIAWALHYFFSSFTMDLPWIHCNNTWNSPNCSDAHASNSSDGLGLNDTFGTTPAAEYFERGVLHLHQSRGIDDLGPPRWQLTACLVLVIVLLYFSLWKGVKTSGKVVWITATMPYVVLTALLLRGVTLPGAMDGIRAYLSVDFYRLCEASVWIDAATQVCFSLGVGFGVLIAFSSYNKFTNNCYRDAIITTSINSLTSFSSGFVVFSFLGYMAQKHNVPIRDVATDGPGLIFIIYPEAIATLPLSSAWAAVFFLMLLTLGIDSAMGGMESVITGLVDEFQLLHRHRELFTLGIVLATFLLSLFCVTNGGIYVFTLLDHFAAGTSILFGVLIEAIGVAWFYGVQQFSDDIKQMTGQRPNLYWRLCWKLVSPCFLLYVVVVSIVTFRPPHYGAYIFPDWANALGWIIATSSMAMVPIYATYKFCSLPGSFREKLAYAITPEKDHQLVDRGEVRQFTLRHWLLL

[20] = tested on: Rattus norvegicus; assay: Anticoagulant activity in Fecl2-induced Sprague-Dawley rat vena cava thrombosis model assessed as inhibition of thrombus weight at 15 mg/kg, po; assay type: functional
Procedure, shortened: (§2)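 Rat vena cava thrombosis: vehicle (PEG-400) or compound at 5, 10, 15, 30 mg/kg (n = 5 per group) given by 1 mL/kg gavage at 0 min. Rats anesthetized at 30 min. 15% FeCl2 applied topically to the vena cava at 60 min for 2 min. Thrombus weight determined 1 h after FeCl2.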

[21] = molecular target: Cholecystokinin receptor type A (Homo sapiens) (UniProt P32238); assay: Inhibition of human CCKA receptor at 10 uM
Chain of Cholecystokinin receptor type A (Homo sapiens) (P32238 whole entry): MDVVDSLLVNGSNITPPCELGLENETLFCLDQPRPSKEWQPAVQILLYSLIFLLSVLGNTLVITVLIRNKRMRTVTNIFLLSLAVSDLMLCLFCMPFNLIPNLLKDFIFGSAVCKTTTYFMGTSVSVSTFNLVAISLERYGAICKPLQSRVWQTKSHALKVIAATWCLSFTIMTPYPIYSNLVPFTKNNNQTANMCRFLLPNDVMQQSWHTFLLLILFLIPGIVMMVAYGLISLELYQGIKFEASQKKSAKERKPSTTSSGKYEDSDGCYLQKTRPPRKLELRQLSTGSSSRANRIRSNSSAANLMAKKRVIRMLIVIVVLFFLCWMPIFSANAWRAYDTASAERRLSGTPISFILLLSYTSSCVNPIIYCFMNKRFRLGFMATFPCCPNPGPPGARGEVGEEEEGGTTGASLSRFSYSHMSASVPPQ

[22] = molecular target: Beta-1 adrenergic receptor (Homo sapiens) (UniProt P08588); assay: Inhibition of human beta-1 adrenergic receptor at 10 uM
Chain of Beta-1 adrenergic receptor (Homo sapiens) (P08588 whole entry, looked up): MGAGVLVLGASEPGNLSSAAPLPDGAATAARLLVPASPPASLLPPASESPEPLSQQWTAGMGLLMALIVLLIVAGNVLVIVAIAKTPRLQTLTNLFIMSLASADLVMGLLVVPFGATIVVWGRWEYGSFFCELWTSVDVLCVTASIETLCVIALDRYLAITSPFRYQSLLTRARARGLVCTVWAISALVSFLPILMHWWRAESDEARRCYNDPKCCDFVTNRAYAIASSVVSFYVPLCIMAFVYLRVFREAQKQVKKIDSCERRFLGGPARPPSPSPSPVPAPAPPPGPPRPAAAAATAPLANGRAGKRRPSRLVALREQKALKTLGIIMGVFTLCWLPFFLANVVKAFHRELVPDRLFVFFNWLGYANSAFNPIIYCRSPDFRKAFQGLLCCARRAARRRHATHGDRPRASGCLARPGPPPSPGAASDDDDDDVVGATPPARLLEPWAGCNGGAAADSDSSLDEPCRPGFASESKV

[23] = molecular target: 5-hydroxytryptamine receptor 2B (Homo sapiens) (UniProt P41595); assay: Inhibition of human 5-HT2B receptor at 10 uM
Chain of 5-hydroxytryptamine receptor 2B (Homo sapiens) (P41595 whole entry): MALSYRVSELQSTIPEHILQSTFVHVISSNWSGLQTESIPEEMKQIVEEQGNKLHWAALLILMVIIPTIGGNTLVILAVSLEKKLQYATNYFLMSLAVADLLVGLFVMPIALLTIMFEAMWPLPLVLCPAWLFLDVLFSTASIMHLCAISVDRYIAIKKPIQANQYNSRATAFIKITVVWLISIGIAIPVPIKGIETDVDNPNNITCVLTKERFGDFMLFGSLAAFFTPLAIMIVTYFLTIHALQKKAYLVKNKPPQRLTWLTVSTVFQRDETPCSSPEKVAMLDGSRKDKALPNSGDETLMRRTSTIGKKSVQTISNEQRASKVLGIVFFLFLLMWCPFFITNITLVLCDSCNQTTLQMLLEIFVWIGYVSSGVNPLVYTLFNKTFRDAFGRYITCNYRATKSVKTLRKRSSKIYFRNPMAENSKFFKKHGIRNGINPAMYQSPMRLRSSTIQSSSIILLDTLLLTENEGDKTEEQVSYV

[24] = tested on: Rattus norvegicus; assay: Anticoagulant activity against Sprague-Dawley rat carotid artery thrombosis induced by FeCl2 in aspirin-treated rats assessed as decreasing thrombosis weight at 15 mg/kg, po; design: scale not given: the % may be the effect or the level left
[25] = species on record: Rattus norvegicus; assay: Inhibition of rat Opiate receptor at 10 uM
[26] = molecular target: Muscarinic acetylcholine receptor (Rattus norvegicus) (UniProt P08482+P08483+P08485+P08911+P10980); assay: Inhibition of rat muscarinic receptor at 10 uM
[27] = species on record: Rattus norvegicus; assay: Inhibition of rat GABA transporter at 10 uM
[28] = molecular target: Beta-2 adrenergic receptor (Homo sapiens) (UniProt P07550); assay: Inhibition of human beta-2 adrenergic receptor at 10 uM
[29] = Inhibition of sodium channel
[30] = Inhibition of human Tryptase
[31] = molecular target: Adrenergic receptor alpha-1 (Rattus norvegicus) (UniProt P15823+P23944+P43140); assay: Inhibition of rat alpha-1 adrenergic receptor at 10 uM
[32] = molecular target: Trypsin (Homo sapiens, UniProt P07477+P07478+P35030); assay: Inhibition of human trypsin; assay type: protein assay
[33] = tested on: Plasma; assay: Anticoagulant activity in human plasma assessed as concentration required to double the prothrombin based clotting time after 30 seconds; assay type: functional
Procedure, shortened: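 Human plasma prothrombin-based clotting time; value is the inhibitor concentration that doubles the clotting time, averaged from two independent determinations.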

[34] = species on record: Rattus norvegicus; assay: Inhibition of rat choline transporter at 10 uM
[35] = molecular target: 5-hydroxytryptamine receptor 1A (Homo sapiens) (UniProt P08908); assay: Inhibition of human 5-HT1A receptor at 10 uM
[36] = species on record: Rattus norvegicus; assay: Inhibition of rat 5-HT receptor at 10 uM
[37] = molecular target: D(1A) dopamine receptor (Homo sapiens) (UniProt P21728); assay: Inhibition of human dopamine D1 receptor at 10 uM
[38] = tested on: Rattus norvegicus; assay: Anticoagulant activity in Fecl2-induced po dosed Sprague-Dawley rat vena cava thrombosis model assessed as inhibition of thrombus weight; assay type: functional; procedure, shortened: as §2
[39] = tested on: Rattus norvegicus; assay: Anticoagulant activity against Sprague-Dawley rat arterial thrombosis model induced by topical application of Fecl2; assay type: functional; details: Rattus norvegicus, Sprague-Dawley, oral; procedure, shortened: as §1

## Cc1cc2cc(N/C(=N\C(=O)c3ccc(C(=O)N(C)C)nc3)N[C@H]3CCCCN(CC(=O)N4CCCC4)C3=O)ccc2o1
[1]
  Activity: inactive
[2]
  Activity: inactive
[3]
  Activity: inactive
[4]
  Activity: inactive
[5]
  Activity: inactive
[6]
  Activity: inactive
[7]
  Activity: inactive
[8]
  Activity: inactive
[9]
  Activity: 3.6 µM
[10]
  Activity: inactive
[11]
  Activity: 54%
[12]
  Activity: inactive
[13]
  Activity: inactive
[14]
  Activity: inactive
[15]
  Activity: inactive
[16]
  Activity: inactive
[17]
  Activity: inactive
[18]
  Activity: 36%
[19]
  Activity: inactive
[20]
  inhibition in vivo at 15 mg/kg: 90%
[21]
  Activity: inactive
[22]
  Activity: inactive
[23]
  Activity: inactive
[24]
  Activity: 31%
[25]
  Activity: inactive
[26]
  Activity: inactive
[27]
  Activity: inactive
[28]
  Activity: inactive
[29]
  Activity: inactive
[30]
  Ki: > 30 µM
[31]
  Activity: inactive
[32]
  Ki: > 10 µM
[33]
  Activity: 2.5 µM
[34]
  Activity: inactive
[35]
  Activity: inactive
[36]
  Activity: inactive
[37]
  Activity: inactive
[38]
  ED50: 2 mg/kg
[39]
  ED50: 10 mg/kg
